Calls of active or inactive are those of the source. The calls are words filed in the database; no cut-off is given here.
System: Flp-In-CHO
Assay: Stimulation of ERK1/2 phosphorylation in Flp-In-CHO cells incubated for 5 mins
Type: cell-based
Conditions: Cricetulus griseus
Procedure, shortened: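 A1AR-FlpInCHO cells were seeded at 4×10^4/well and serum-starved for about 18 h. Cells were stimulated with agonist for 5 min at 37°C, then lysed, and pERK1/2 was detected by SureFire. […] Curves were fitted for pEC50 and Emax. Three experiments in duplicate.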

**Q.** Which Activity does the source give for `OC[C@H]1O[C@@H](n2cnc3c(NCCCCCCN=C=S)ncnc32)[C@H](O)[C@@H]1O` here?
**A.** inactive

**Q.** How did the Activity turn out when `OC[C@H]1O[C@@H](n2cnc3c(NCCCCCCCCCCNC(=S)Nc4ccc(N=C=S)cc4)ncnc32)[C@H](O)[C@@H]1O` was run?
**A.** inactive

**Q.** For `O=C(NCCCCCCCCCCNc1ncnc2c1ncn2[C@@H]1O[C@H](CO)[C@@H](O)[C@H]1O)C1=CC2C=CC1CC2` (some centres not stated), which Activity is on record?
**A.** inactive

**Q.** Which Activity does the source give for `O=C(NCCCCCCNc1ncnc2c1ncn2[C@@H]1O[C@H](CO)[C@@H](O)[C@H]1O)C1=CC2C=CC1CC2` (some centres not stated) here?
**A.** inactive

**Q.** `O=C(NCCNc1ncnc2c1ncn2[C@@H]1O[C@H](CO)[C@@H](O)[C@H]1O)C1=CC2C=CC1CC2` (some centres not stated) was tested. Which Activity did it give?
**A.** inactive

**Q.** `OC[C@H]1O[C@@H](n2cnc3c(NCCCCCCNC(=S)Nc4ccc(N=C=S)cc4)ncnc32)[C@H](O)[C@@H]1O` was tested. Which Activity did it give?
**A.** inactive

**Q.** `OC[C@H]1O[C@@H](n2cnc3c(NCCN=C=S)ncnc32)[C@H](O)[C@@H]1O` was tested. Which Activity did it give?
**A.** inactive

**Q.** How did the Activity turn out when `O=C(NCCCCCCCCCCNc1ncnc2c1ncn2[C@@H]1O[C@H](CO)[C@@H](O)[C@H]1O)c1ccc(S(=O)(=O)F)cc1` was run?
**A.** inactive

Molecular target: T1, Adenosine receptor A1 (Homo sapiens, UniProt P30542)
T1 sequence (P30542 whole entry): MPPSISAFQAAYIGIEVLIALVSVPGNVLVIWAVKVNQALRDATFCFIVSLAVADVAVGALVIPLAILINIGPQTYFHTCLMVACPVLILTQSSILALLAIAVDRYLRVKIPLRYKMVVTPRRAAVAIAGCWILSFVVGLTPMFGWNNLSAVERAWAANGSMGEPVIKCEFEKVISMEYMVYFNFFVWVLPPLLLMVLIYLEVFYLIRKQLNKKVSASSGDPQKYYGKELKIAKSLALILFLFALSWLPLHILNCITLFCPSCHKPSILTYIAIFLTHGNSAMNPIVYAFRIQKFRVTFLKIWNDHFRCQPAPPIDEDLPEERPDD
Assay: Irreversible agonist activity at human adenosine A1 receptor expressed in Flp-In-CHO cells assessed as stimulation of ERK1/2 phosphorylation incubated for 5 mins
Type: cell-based
Conditions: not given

**Q.** Which EC50 does the source give for `O=C(NCCCCCCCCCCNc1ncnc2c1ncn2[C@@H]1O[C@H](CO)[C@@H](O)[C@H]1O)C1=CC2C=CC1CC2` (some centres not stated) here?
**A.** 25.1 nM

**Q.** For `O=C(NCCCCCCNc1ncnc2c1ncn2[C@@H]1O[C@H](CO)[C@@H](O)[C@H]1O)C1=CC2C=CC1CC2` (some centres not stated), which EC50 is on record?
**A.** 15.8 nM

**Q.** For `OC[C@H]1O[C@@H](n2cnc3c(NCCN=C=S)ncnc32)[C@H](O)[C@@H]1O`, which EC50 is on record?
**A.** 158 nM

Molecular target: T2, Adenosine receptor A1 (Homo sapiens) (UniProt P30542)
T2 sequence (whole entry): T1 sequence (P30542 whole entry)
Assay: Binding affinity to human adenosine A1 receptor expressed in NECA-pre-treated Flp-In-CHO cell membranes assessed as [35S]GTP-gamma-S incorporation level at 10 uM incubated for 40 mins followed by washing by liquid scintillation counting
Conditions: Cell membrane, filed as agonist
Procedure, shortened: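 Membranes were pretreated with 10 µM ligand and washed as for the [3H]DPCPX assay. […] 300 pM [35S]GTPγS was then added for 40 min at 20°C, followed by filtration and counting. Values are normalised to NECA-stimulated vehicle-pretreated membranes.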

**Q.** For `O[C@H]1CC[C@H](Nc2nc(-c3ccccc3)nc3[nH]ccc23)CC1`, which Activity is on record?
**A.** 37%
